# Reference: PubChem BioAssay
# Calls of active or inactive are those of the source.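 Rule for the calls: active = potentiation averaged over duplicate wells exceeding buffer-only control mean by more than 3 SD; inactive = the rest.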
# Molecular target: Potassium voltage-gated channel subfamily KQT member 1 (Homo sapiens) (UniProt P51787)
# Test: enhancement of KCNQ1 channel thallium flux – FluxOR thallium flux, CHO cells, duplicates, confirmation (AID 493007);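 for outcome: cells depolarized by a potassium plus thallium sulfate stimulus after compound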
# Details: KCNQ1 cell line, FluxOR thallium flux fluorescence, at 10 µM; active compounds read high, % of reference activator effect, buffer zero
# Procedure, shortened: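 Material: KCNQ1-expressing CHO cell line; Incubation: FluxOR dye loading 90 min, compound exposure 20 min, room temperature; Detection: FluxOR Tl+ flux fluorescence, 10 s baseline plus 110 s recording; Read-out: percent activation between buffer and R-L3 responses; Control set: buffer-only wells as 0% and R-L3 activator as 100%; Replication: duplicate wells per compound.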
# Potassium voltage-gated channel subfamily KQT member 1 (Homo sapiens), sequence (P51787 whole entry, looked up): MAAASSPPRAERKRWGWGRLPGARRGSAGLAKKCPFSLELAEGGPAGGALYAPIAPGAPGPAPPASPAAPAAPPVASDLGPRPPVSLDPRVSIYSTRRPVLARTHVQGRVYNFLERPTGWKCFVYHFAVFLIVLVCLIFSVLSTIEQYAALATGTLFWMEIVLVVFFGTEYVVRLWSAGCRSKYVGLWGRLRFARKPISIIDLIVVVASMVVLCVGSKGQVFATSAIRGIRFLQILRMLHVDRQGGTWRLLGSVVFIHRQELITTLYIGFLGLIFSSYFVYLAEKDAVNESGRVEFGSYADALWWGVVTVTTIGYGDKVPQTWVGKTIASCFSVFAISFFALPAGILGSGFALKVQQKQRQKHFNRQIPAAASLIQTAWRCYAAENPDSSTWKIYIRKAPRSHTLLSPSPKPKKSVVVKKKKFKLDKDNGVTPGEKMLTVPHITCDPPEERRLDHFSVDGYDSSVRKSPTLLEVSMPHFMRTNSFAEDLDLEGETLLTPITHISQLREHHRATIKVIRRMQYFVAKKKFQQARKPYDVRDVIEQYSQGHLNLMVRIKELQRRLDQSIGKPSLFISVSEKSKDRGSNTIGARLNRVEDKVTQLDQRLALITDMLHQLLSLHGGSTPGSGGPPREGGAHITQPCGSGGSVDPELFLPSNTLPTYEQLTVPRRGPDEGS
Structure (SMILES),potentiation,outcome
O=C(O)CCSc1ncnc2sc(-c3ccccc3)cc12,89.5% (active),–
CC1(N2CCCCC2)CC2(O)C(=[N+]1[O-])CCC/C2=N\O (stereo not given),–,inactive
CCc1ccc(S(=O)(=O)Nc2cc3c(cc2N2CCCCC2)n(C)c(=O)c(=O)n3C)cc1,–,inactive
CN(Cc1nccs1)C(=O)c1ccc(OC2CCN(Cc3ccccn3)CC2)cc1,–,inactive
COc1ccc(C(=O)NC(=S)NNC(=O)c2ccc3ccccc3n2)cc1,26% (active),–
Cc1cc(Cl)n2nc(C)c(-c3ccc(Cl)cc3)c2n1,256% (active),–
O=C1CN(S(=O)(=O)c2ccccc2)CC(=O)N1CCc1ccccc1,–,inactive
CC(=O)N1N=C(N)SC12CCCC2,–,inactive
C=CCn1c(=S)[nH]c2scc(-c3cccs3)c2c1=O,274% (active),–
Cc1[nH]n(C(N)=S)c(=O)c1N=Nc1ccc2ccccc2c1,238% (active),–
O=[N+]([O-])c1cc(C(F)(F)F)ccc1Oc1cccnc1[N+](=O)[O-],–,inactive
Cc1ncc(CN2CCC(CO)(CCc3ccccc3)CC2)s1,–,inactive
CC(=O)Nc1ccc(S(=O)(=O)N2CCC(C(=O)O)CC2)cc1,–,inactive
O=C1CCC(c2ccc(-n3ccnc3)cc2)=NN1,–,inactive
O=C(CNc1ccc2c(c1)OCO2)N/N=C\c1cn(Cc2ccccc2)c2ccccc12,–,inactive
Cc1cc(C)cc(-n2ccnc2SCC(=O)Nc2nccs2)c1,–,inactive
CCOc1ccc(C(=O)C(CCC(CN(C)C)C(=O)c2ccc(OCC)cc2)CN(C)C)cc1 (stereo not given),34.5% (active),–
CCOC(=O)c1cnc2c(C)c(Cl)ccc2c1N1CCN(CC)CC1,–,inactive
COc1cc(OC)cc(C(=O)NC(=S)N(Cc2ccccc2)C(C)C)c1,150% (active),–
O=P(CCCCCCCCCP(=O)(c1ccccc1)c1ccccc1)(c1ccccc1)c1ccccc1,96.5% (active),–

Structure (SMILES),potentiation,outcome
COc1ccc2c(c1)cc(C)c1nnc(SCC(=O)N3CCN(C(=O)c4ccco4)CC3)n12,–,inactive
O=C(CNC(=O)c1ccccc1)NCc1ccc(Cl)cc1,–,inactive
CSC(=S)N/N=C(\C)c1ccccc1,50.5% (active),–
Cc1nonc1NC(=O)OC1CCCCC1,–,inactive
CCOc1ccc(CN(CCC#N)C(=S)NC(=O)c2ccccc2)cc1,47% (active),–
CCCN1CCC(NC(=S)Nc2cccc(Cl)c2Cl)CC1,–,inactive
COc1ccc(NC(=O)/C(=C/c2ccc(OC(C)=O)c(OC)c2)NC(C)=O)cc1,–,inactive
COCCN(C(=O)COC(=O)/C=C/c1cccs1)c1c(N)n(Cc2ccccc2)c(=O)[nH]c1=O,–,inactive
Cc1cccc(NC(=O)C(=O)NNC(=O)c2ccc(C(C)(C)C)cc2)c1,179% (active),–
COc1ccc(NC(=S)NC(=O)c2ccccc2Cl)cc1,–,inactive
Cc1csc(NC(=S)NC(=O)c2ccccc2)n1,32% (active),–
CCN(CC)CCn1c(OC)cc(=O)[nH]c1=O,–,inactive
Cc1cc(NC(=O)CSc2cn(CCNC(=O)c3ccc(F)cc3)c3ccccc23)no1,–,inactive
Cc1ccc(OCc2n[nH]c(=S)n2-c2ccc(Br)cc2)cc1,22.5% (active),–
CCN1C(=O)/C(=C\C(=O)c2cccs2)c2cc(Br)ccc21,–,inactive
CCOc1ccc(-n2cc(C(=O)Nc3cccc(C)n3)c3cc(OC)c(OC)cc3c2=O)cc1,–,inactive
C=CCNC(=S)Nc1sc2c(c1C(=O)OCC)CC(C(C)C)OC2 (stereo not given),132% (active),–
CC(=O)c1c(C)[nH]c(C(=O)Nc2cccc(C(F)(F)F)c2)c1C,–,inactive
Cc1nn(CCc2nn[nH]n2)c2nc(-c3ccc(C4CCCCC4)cc3)cc(C(F)(F)F)c12,58% (active),–
CCCCC(Nc1ncnc2ccccc12)C(=O)O (stereo not given),–,inactive
